Test results as given in ChEMBL document CHEMBL4428078, “Discovery of S3-Truncated, C-6 Heteroaryl Substituted Aminothiazine β-Site APP Cleaving Enzyme-1 (BACE1) Inhibitors” (J Med Chem, 2016).

Assays:
[1] = Metabolic stability in mouse liver microsomes assessed as compound remaining at 0.5 uM measured after 10 mins; assay type: ADME, Microsome; conditions: read-out: Stability
How it was run: (§1)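 Test compound at 0.5 µM incubated 10 min with mouse, rat or human liver microsomes. Read-out is percent of parent compound remaining.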

[2] = target: Beta-secretase 1 (Homo sapiens, UniProt P56817); experiment: Inhibition of BACE1 in human H4 cells expressing swedish mutant APP751 assessed as reduction in amyloid beta level measured after 19 hrs; assay type: cell-based
Sequence of Beta-secretase 1 (P56817 whole entry): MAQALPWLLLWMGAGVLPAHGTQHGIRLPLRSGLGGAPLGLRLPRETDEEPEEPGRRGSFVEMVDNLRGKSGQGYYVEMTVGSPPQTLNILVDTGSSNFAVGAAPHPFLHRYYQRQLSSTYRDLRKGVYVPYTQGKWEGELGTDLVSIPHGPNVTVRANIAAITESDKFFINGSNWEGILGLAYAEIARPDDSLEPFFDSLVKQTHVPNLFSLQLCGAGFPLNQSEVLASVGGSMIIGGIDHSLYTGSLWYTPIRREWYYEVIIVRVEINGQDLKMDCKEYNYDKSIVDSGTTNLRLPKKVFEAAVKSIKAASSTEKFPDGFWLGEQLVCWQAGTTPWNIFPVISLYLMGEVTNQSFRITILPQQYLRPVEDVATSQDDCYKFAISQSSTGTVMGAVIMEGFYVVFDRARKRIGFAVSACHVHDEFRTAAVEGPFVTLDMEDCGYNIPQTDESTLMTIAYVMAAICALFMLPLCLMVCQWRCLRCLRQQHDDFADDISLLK

[3] = Metabolic stability in rat liver microsomes assessed as compound remaining at 0.5 uM measured after 10 mins; assay type: ADME, Microsome; conditions: read-out: Stability; how it was run: as §1
[4] = Metabolic stability in human liver microsomes assessed as compound remaining at 0.5 uM measured after 10 mins; assay type: ADME, Microsome; conditions: read-out: Stability; how it was run: as §1
[5] = tested on: Rattus norvegicus; experiment: In vivo inhibition of BACE1 in po dosed rat assessed as reduction in total amyloid beta level in brain measured after 5 hrs by ELISA relative to control
[6] = tested on: Mus musculus; experiment: In vivo inhibition of BACE1 in mouse assessed as reduction in brain amyloid beta level at 30 mg/kg, po measured after 3 hrs by ELISA relative to control; assay type: functional
How it was run: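 Young mice dosed orally at 30 mg/kg. Brain Aβ was measured 3 h post-dose and expressed as percent reduction.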

[7] = Drug uptake in mouse brain at 30 mg/kg, po measured after 3 hrs; assay type: ADME, organism-based; conditions: read-out: Drug uptake
How it was run: (§2)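 Young mice given a single oral dose of 30 mg/kg. Total brain and plasma drug levels were measured 3 h post-dose and the brain/plasma ratio derived.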

[8] = Ratio of drug level in brain to plasma of mouse at 30 mg/kg, po measured at 3 hrs post dose; assay type: ADME, organism-based; conditions: read-out: BPR; how it was run: as §2
[9] = tested on: Rattus norvegicus; experiment: In vivo inhibition of BACE1 in po dosed rat assessed as reduction in brain amyloid beta42 level measured after 5 hrs by ELISA relative to control
[10] = Plasma concentration in mouse at 30 mg/kg, po measured after 3 hrs; assay type: ADME, organism-based; how it was run: as §2
[11] = tested on: Rattus norvegicus; experiment: In vivo inhibition of BACE1 in po dosed rat assessed as reduction in brain amyloid beta40 level measured after 5 hrs by ELISA relative to control

Structure (SMILES)	remaining at 10 min, 0.5 µM [1] [%]	IC50 [2] [nM]	remaining at 10 min, 0.5 µM [3] [%]	remaining at 10 min, 0.5 µM [4] [%]	concentration at 3 h [7] [µM]	Kp at 3 h [8]	concentration at 3 h [10] [µM]	inhibition [5]	inhibition in vivo at 30 mg/kg [6] [%]	inhibition [9]	inhibition [11]
Cc1noc(C)c1[C@@H]1C[C@@](C)(c2ccccc2)N=C(N)S1	78	480	81	86	–	–	–	–	–	–	–
CCc1noc(C)c1[C@@H]1C[C@@](C)(c2ccc(F)cc2F)N=C(N)S1	41	250	59	21	–	–	–	–	–	–	–
Cc1noc(C)c1[C@@H]1C[C@@](C)(c2ccc(F)cc2F)N=C(N)S1	72	150	78	24	3.6	0.75	4.8	Dose-dependent effect	62	Dose-dependent effect	Dose-dependent effect
Cc1onc(-c2cccnc2)c1[C@@H]1C[C@@](C)(c2ccc(F)cc2F)N=C(N)S1	6	180	5	17	–	–	–	–	–	–	–

Second part, led by results:

remaining at 10 min, 0.5 µM [1] [%]	IC50 [2] [nM]	remaining at 10 min, 0.5 µM [3] [%]	remaining at 10 min, 0.5 µM [4] [%]	concentration at 3 h [7] [µM]	Kp at 3 h [8]	concentration at 3 h [10] [µM]	Structure (SMILES)	inhibition [5]	inhibition in vivo at 30 mg/kg [6] [%]	inhibition [9]	inhibition [11]
59	420	67	35	–	–	–	Cc1noc(C(F)F)c1[C@@H]1C[C@@](C)(c2ccc(F)cc2F)N=C(N)S1	–	–	–	–
12	160	13	38	–	–	–	Cc1onc(-c2ccccc2)c1[C@@H]1C[C@@](C)(c2ccc(F)cc2F)N=C(N)S1	–	–	–	–
53	410	88	45	–	–	–	Cc1noc(-c2ccc(F)cc2)c1[C@@H]1C[C@@](C)(c2ccc(F)cc2F)N=C(N)S1	–	–	–	–
59	420	67	35	–	–	–	CCc1noc(CC)c1[C@@H]1C[C@@](C)(c2ccc(F)cc2F)N=C(N)S1	–	–	–	–
